ChEMBL document CHEMBL1949515, “Regioselective synthesis and antimicrobial activities of some novel aryloxyacetic acid derivatives” (2012)
Values after ≈ are worked out from the molar mass of the structure shown. Active and inactive are the calls of the source. The calls are words filed in the database; no cut-off is given here.

What was measured:
Staphylococcus aureus [1] = assay: Antibacterial activity against Staphylococcus aureus ATCC 29213 after 24 hrs by agar well diffusion method; format: functional
How it was run: (§1)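 Agar well diffusion on nutrient agar seeded with bacterial suspension at 1 × 10⁸ CFU/mL. Wells received compound solution from a stock of 100 mg per mL DMSO. Plates incubated 24 h at 37 °C. Read-out is inhibition zone diameter (mm), done in triplicate and averaged.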

Bacillus subtilis [2] = assay: Antibacterial activity against Bacillus subtilis ATCC 6633 after 24 hrs by agar well diffusion method; format: functional; how it was run: as §1
Priestia megaterium [3] = assay: Antibacterial activity against Bacillus megaterium after 24 hrs by agar well diffusion method; format: functional; how it was run: as §1
Micrococcus luteus [4] = assay: Antibacterial activity against Sarcina lutea after 24 hrs by agar well diffusion method; format: functional; how it was run: as §1
Klebsiella pneumoniae [5] = assay: Antibacterial activity against Klebsiella pneumoniae ATCC 13883 after 24 hrs by agar well diffusion method; format: functional; how it was run: as §1
Pseudomonas aeruginosa [6] = assay: Antibacterial activity against Pseudomonas aeruginosa ATCC 27953 after 24 hrs by agar well diffusion method; format: functional; how it was run: as §1
Escherichia coli [7] = assay: Antibacterial activity against Escherichia coli ATCC 25922 after 24 hrs by agar well diffusion method; format: functional; how it was run: as §1
Mycolicibacterium phlei [8] = assay: Antibacterial activity against Mycobacterium phlei after 24 hrs by agar well diffusion method; format: functional; how it was run: as §1
Saccharomyces cerevisiae [9] = assay: Antifungal activity against Saccharomyces cerevisiae after 48 hrs by agar well diffusion method; format: functional
How it was run: (§2)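 Fungal agar well diffusion on Sabouraud dextrose agar seeded at 1 × 10⁶ CFU/mL. Wells received compound solution from a 100 mg per mL DMSO stock. Incubation 48 h at 28 °C. Inhibition zone diameter (mm) measured in triplicate and averaged.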

Candida albicans [10] = assay: Antifungal activity against Candida albicans NRRL Y-477 after 48 hrs by agar well diffusion method; format: functional; how it was run: as §2
Staphylococcus aureus [11] = assay: Antibacterial activity against Staphylococcus aureus ATCC 29213 after 24 hrs by two fold serial dilution method; format: functional; details: ATCC 29213, 24 h
How it was run: (§3)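 MIC determined by two-fold serial dilution in the appropriate nutrient broth, only for compounds that gave sizeable inhibition zones in the well diffusion screen. Final concentrations stepped down by halves from 66 (66, 33, 16.5 …).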

Bacillus subtilis [12] = assay: Antibacterial activity against Bacillus subtilis ATCC 6633 after 24 hrs by two fold serial dilution method; format: functional; details: ATCC 6633, 24 h; how it was run: as §3
Priestia megaterium [13] = assay: Antibacterial activity against Bacillus megaterium after 24 hrs by two fold serial dilution method; format: functional; how it was run: as §3
Klebsiella pneumoniae [14] = assay: Antibacterial activity against Klebsiella pneumoniae ATCC 13883 after 24 hrs by two fold serial dilution method; format: functional; details: ATCC 13883, 24 h; how it was run: as §3
Pseudomonas aeruginosa [15] = assay: Antibacterial activity against Pseudomonas aeruginosa ATCC 27953 after 24 hrs by two fold serial dilution method; format: functional; details: ATCC 27953, 24 h; how it was run: as §3
Escherichia coli [16] = assay: Antibacterial activity against Escherichia coli ATCC 25922 after 24 hrs by two fold serial dilution method; format: functional; details: ATCC 25922, 24 h; how it was run: as §3
Saccharomyces cerevisiae [17] = assay: Antifungal activity against Saccharomyces cerevisiae by two fold serial dilution method; format: functional; how it was run: as §3
Candida albicans [18] = assay: Antifungal activity against Candida albicans NRRL Y-477 by two fold serial dilution method; format: functional; how it was run: as §3
Micrococcus luteus [19] = assay: Antibacterial activity against Sarcina lutea after 24 hrs by two fold serial dilution method; format: functional; how it was run: as §3
Mycolicibacterium phlei [20] = assay: Antibacterial activity against Mycobacterium phlei after 24 hrs by two fold serial dilution method; format: functional; how it was run: as §3
Saccharomyces cerevisiae [21] = assay: Antifungal activity against Saccharomyces cerevisiae at 50 ug/ml after 48 hrs by agar well diffusion method; format: functional; details: read-out: DIZ
How it was run: (§4)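 Fungal agar well diffusion. Plates were seeded with 1 × 10⁶ CFU/mL fungal suspension on Sabouraud dextrose agar. Wells were filled with compound solution from a 100 mg/mL DMSO stock. Plates were incubated 48 h at 28 °C. The mean inhibition zone diameter (mm) was taken from triplicate runs. Ketoconazole was the standard.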

Candida albicans [22] = assay: Antifungal activity against Candida albicans NRRL Y-477 at 50 ug/ml after 48 hrs by agar well diffusion method; format: functional; details: NRRL Y-477, 48 h, read-out: DIZ; how it was run: as §4
Priestia megaterium [23] = assay: Antibacterial activity against Bacillus megaterium at 50 ug/ml after 24 hrs by agar well diffusion method; format: functional; details: read-out: DIZ
Micrococcus luteus [24] = assay: Antibacterial activity against Sarcina lutea at 50 ug/ml after 24 hrs by agar well diffusion method; format: functional; details: read-out: DIZ
Mycolicibacterium phlei [25] = assay: Antibacterial activity against Mycobacterium phlei at 50 ug/ml after 24 hrs by agar well diffusion method; format: functional; details: read-out: DIZ
How it was run: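 Agar well diffusion. Plates were seeded with bacterial suspension at 1 × 10⁸ CFU/mL spread on nutrient agar. Wells received compound solution made as a 100 mg/mL DMSO stock. Plates were incubated 24 h at 37 °C. Read-out was inhibition zone diameter (mm), run in triplicate and averaged. Ciprofloxacin was the reference.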

Staphylococcus aureus [26] = assay: microbe, parasite or virus in culture; details: ATCC 29213, 24 h, read-out: DIZ
Bacillus subtilis [27] = assay: microbe, parasite or virus in culture; details: ATCC 6633, 24 h, read-out: DIZ
Klebsiella pneumoniae [28] = assay: microbe, parasite or virus in culture; details: ATCC 13883, 24 h, read-out: DIZ
Pseudomonas aeruginosa [29] = assay: microbe, parasite or virus in culture; details: ATCC 27953, 24 h, read-out: DIZ

MIC (Bacillus subtilis [12]) [µg/mL] | MIC (Priestia megaterium [13]) [µg/mL] | MIC (Klebsiella pneumoniae [14]) [µg/mL] | MIC (Escherichia coli [16]) [µg/mL] | MIC (Saccharomyces cerevisiae [17]) [µg/mL] | MIC (Candida albicans [18]) [µg/mL] | Structure (SMILES) | diameter of the inhibition zone (DIZ) (Staphylococcus aureus [1]) | diameter of the inhibition zone (DIZ) (Bacillus subtilis [2]) | diameter of the inhibition zone (DIZ) (Priestia megaterium [3]) | diameter of the inhibition zone (DIZ) (Micrococcus luteus [4]) | diameter of the inhibition zone (DIZ) (Klebsiella pneumoniae [5]) [mm] | diameter of the inhibition zone (DIZ) (Pseudomonas aeruginosa [6]) | diameter of the inhibition zone (DIZ) (Escherichia coli [7]) | diameter of the inhibition zone (DIZ) (Mycolicibacterium phlei [8]) | diameter of the inhibition zone (DIZ) (Saccharomyces cerevisiae [9]) [mm] | diameter of the inhibition zone (DIZ) (Candida albicans [10]) | further results
33 (≈ 61.7 µM) | 16.5 (≈ 30.8 µM) | 16.5 (≈ 30.8 µM) | 8.25 (≈ 15.4 µM) | 8.25 (≈ 15.4 µM) | 8.25 (≈ 15.4 µM) | CC(=N\NC(=O)COc1ccc2ccccc2c1)/C(=N\Nc1ccc(Cl)cc1)S(=O)(=O)c1ccccc1 | 23 mm | 20 mm | 23 mm | inactive | 24 | 26 mm | 28 mm | inactive | 30 | 24 mm | MIC (Staphylococcus aureus [11]): 16.5 µg/mL (≈ 30.8 µM); MIC (Pseudomonas aeruginosa [15]): 16.5 µg/mL (≈ 30.8 µM)
– | – | 16.5 (≈ 31.6 µM) | – | 4.12 (≈ 7.9 µM) | – | CC(=N/NC(=O)COc1ccc(Cl)cc1Cl)/C(=N\Nc1ccc(Cl)cc1)Sc1ccccc1 | inactive | inactive | inactive | inactive | 24 | inactive | inactive | 13 mm | 28 | inactive | –
8.25 (≈ 14.9 µM) | 8.25 (≈ 14.9 µM) | 16.5 (≈ 29.8 µM) | 4.12 (≈ 7.45 µM) | 4.12 (≈ 7.45 µM) | 4.12 (≈ 7.45 µM) | CC(=N/NC(=O)COc1ccc(Cl)cc1Cl)/C(=N\Nc1ccc(Cl)cc1)S(=O)(=O)c1ccccc1 | 27 mm | 29 mm | 32 mm | 26 mm | 28 | 28 mm | 30 mm | 30 mm | 32 | 30 mm | MIC (Staphylococcus aureus [11]): 8.25 µg/mL (≈ 14.9 µM); MIC (Micrococcus luteus [19]): 8.25 µg/mL (≈ 14.9 µM); MIC (Pseudomonas aeruginosa [15]): 16.5 µg/mL (≈ 29.8 µM); MIC (Mycolicibacterium phlei [20]): 4.12 µg/mL (≈ 7.45 µM)
66 (≈ 134 µM) | 16.5 (≈ 33.5 µM) | 33 (≈ 67 µM) | – | 8.25 (≈ 16.7 µM) | 33 (≈ 67 µM) | CC(=N/NC(=O)COc1ccc(Cl)cc1Cl)/C(Cl)=N\Nc1ccc(Br)cc1 | inactive | 18 mm | 22 mm | inactive | 20 | inactive | inactive | inactive | 27 | 21 mm | –
– | – | 16.5 (≈ 38.4 µM) | 16.5 (≈ 38.4 µM) | 16.5 (≈ 38.4 µM) | 33 (≈ 76.9 µM) | CC(=N/NC(=O)COc1ccc2ccccc2c1)/C(Cl)=N\Nc1ccc(Cl)cc1 | inactive | inactive | inactive | inactive | 24 | inactive | 21 mm | 16 mm | 26 | 20 mm | –
66 (≈ 147 µM) | 16.5 (≈ 36.8 µM) | 33 (≈ 73.6 µM) | – | 16.5 (≈ 36.8 µM) | 66 (≈ 147 µM) | CC(=N/NC(=O)COc1ccc(Cl)cc1Cl)/C(Cl)=N\Nc1ccc(Cl)cc1 | inactive | 18 mm | 20 mm | inactive | 21 | inactive | inactive | 15 mm | 24 | 18 mm | –
66 (≈ 117 µM) | 16.5 (≈ 29.1 µM) | 66 (≈ 117 µM) | – | 33 (≈ 58.3 µM) | 66 (≈ 117 µM) | CC(=N/NC(=O)COc1ccc(Cl)cc1Cl)/C(=N\Nc1ccc(Br)cc1)Sc1ccccc1 | inactive | 18 mm | 20 mm | 20 mm | 18 | inactive | inactive | inactive | 23 | 20 mm | MIC (Micrococcus luteus [19]): 16.5 µg/mL (≈ 29.1 µM)
66 (≈ 139 µM) | 16.5 (≈ 34.8 µM) | 33 (≈ 69.7 µM) | – | 16.5 (≈ 34.8 µM) | 33 (≈ 69.7 µM) | CC(=N/NC(=O)COc1ccc2ccccc2c1)/C(Cl)=N\Nc1ccc(Br)cc1 | inactive | 18 mm | 21 mm | inactive | 21 | inactive | inactive | inactive | 24 | 21 mm | –
66 (≈ 110 µM) | 16.5 (≈ 27.5 µM) | 33 (≈ 54.9 µM) | – | 16.5 (≈ 27.5 µM) | 66 (≈ 110 µM) | O=C(COc1ccc2ccccc2c1)NN/C=C(\NNC(=O)COc1ccc2ccccc2c1)c1cc2ccccc2oc1=O | inactive | 18 mm | 20 mm | inactive | 21 | inactive | inactive | inactive | 21 | 20 mm | –
66 (≈ 185 µM) | 8.25 (≈ 23.1 µM) | 33 (≈ 92.6 µM) | – | 16.5 (≈ 46.3 µM) | 66 (≈ 185 µM) | O=C(COc1ccc2ccccc2c1)NNCC(=O)Nc1nccs1 | inactive | 18 mm | 22 mm | inactive | 23 | inactive | inactive | inactive | 22 | 20 mm | –

Structure (SMILES) | MIC (Bacillus subtilis [12]) [µg/mL] | MIC (Priestia megaterium [13]) [µg/mL] | MIC (Klebsiella pneumoniae [14]) [µg/mL] | MIC (Escherichia coli [16]) [µg/mL] | MIC (Saccharomyces cerevisiae [17]) [µg/mL] | MIC (Candida albicans [18]) [µg/mL] | diameter of the inhibition zone (DIZ) (Staphylococcus aureus [1]) | diameter of the inhibition zone (DIZ) (Bacillus subtilis [2]) | diameter of the inhibition zone (DIZ) (Priestia megaterium [3]) | diameter of the inhibition zone (DIZ) (Micrococcus luteus [4]) | diameter of the inhibition zone (DIZ) (Klebsiella pneumoniae [5]) [mm] | diameter of the inhibition zone (DIZ) (Pseudomonas aeruginosa [6]) | diameter of the inhibition zone (DIZ) (Escherichia coli [7]) | diameter of the inhibition zone (DIZ) (Mycolicibacterium phlei [8]) | diameter of the inhibition zone (DIZ) (Saccharomyces cerevisiae [9]) [mm] | diameter of the inhibition zone (DIZ) (Candida albicans [10]) | further results
CC(=O)N1CCN(c2ccc(OCC3COC(Cn4ccnc4)(c4ccc(Cl)cc4Cl)O3)cc2)CC1 (centres undefined) [KETOCONAZOLE] | – | – | – | – | 4.12 (≈ 7.76 µM) | 8.25 (≈ 15.5 µM) | – | – | – | – | – | – | – | – | – | – | zone of inhibition at 50 µg/mL (Saccharomyces cerevisiae [21]): 23 mm; zone of inhibition at 50 µg/mL (Candida albicans [22]): 22 mm
O=C(O)c1cn(C2CC2)c2cc(N3CCNCC3)c(F)cc2c1=O [CIPROFLOXACIN] | 8.25 (≈ 24.9 µM) | 8.25 (≈ 24.9 µM) | 16.5 (≈ 49.8 µM) | 16.5 (≈ 49.8 µM) | – | – | – | – | – | – | – | – | – | – | – | – | zone of inhibition at 50 µg/mL (Priestia megaterium [23]): 24 mm; zone of inhibition at 50 µg/mL (Micrococcus luteus [24]): 20 mm; zone of inhibition at 50 µg/mL (Mycolicibacterium phlei [25]): 22 mm; MIC (Staphylococcus aureus [11]): 8.25 µg/mL (≈ 24.9 µM); MIC (Micrococcus luteus [19]): 16.5 µg/mL (≈ 49.8 µM); MIC (Pseudomonas aeruginosa [15]): 16.5 µg/mL (≈ 49.8 µM); MIC (Mycolicibacterium phlei [20]): 16.5 µg/mL (≈ 49.8 µM); zone of inhibition at 50 µg/mL (Staphylococcus aureus [26]): 20 mm; zone of inhibition at 50 µg/mL (Bacillus subtilis [27]): 22 mm; zone of inhibition at 50 µg/mL (Klebsiella pneumoniae [28]): 25 mm; zone of inhibition at 50 µg/mL (Pseudomonas aeruginosa [29]): 24 mm
